Results reported in ChEMBL document CHEMBL3085764, “Azole-carbodithioate hybrids as vaginal anti-Candida contraceptive agents: design, synthesis and docking studies” (Eur J Med Chem, 2013).
In brackets after ≈: the same amount, converted by molar mass.

Key:
[1] = Spermicidal activity in human semen assessed as sperm immobilization at 1.0 % w/v up to 30 seconds by phase contrast microscopy; format: functional
Escherichia coli = experiment: Antibacterial activity against Escherichia coli ATCC 9637 after 48 hrs by broth microdilution technique; format: functional; settings: ATCC 9637, 48 h
How it was run: (§1)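 Broth microdilution following NCCLS guidelines in Mueller Hinton broth. Inoculum held at 1-5 × 10^3 cfu/mL. Plates incubated at 35 °C in a moist, dark chamber for 48 h. MIC and IC50 read spectrophotometrically at 492 nm.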

Candida albicans [2] = experiment: Antifungal activity against Candida albicans clinical isolate CDRI after 48 hrs by broth microdilution technique; format: functional, organism-based
How it was run: (§2)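 MIC by broth microdilution following NCCLS guidelines, in RPMI 1640 buffered with MOPS. Starting inoculum 1-5 × 10^3 CFU/mL. Plates incubated at 35 °C. MIC and IC50 read spectrophotometrically at 492 nm after 48 h.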

Candida albicans [3] = experiment: Antifungal activity against Candida albicans after 48 hrs by broth microdilution technique; format: functional, organism-based; how it was run: as §2
[4] = Spermicidal activity in human semen assessed as sperm immobilization at 0.1 % w/v up to 30 seconds by phase contrast microscopy; format: functional
Aspergillus fumigatus = experiment: Antifungal activity against Aspergillus fumigatus after 48 hrs by broth microdilution technique; format: functional, organism-based; how it was run: as §2
Pseudomonas aeruginosa = experiment: Antibacterial activity against Pseudomonas aeruginosa ATCC BAA-427 after 48 hrs by broth microdilution technique; format: functional; settings: ATCC BAA-427, 48 h; how it was run: as §1
Klebsiella pneumoniae = experiment: Antibacterial activity against Klebsiella pneumoniae after 48 hrs by broth microdilution technique; format: functional; how it was run: as §1
Trichomonas vaginalis = experiment: Trichomonacidal activity against Trichomonas vaginalis after 48 hrs by trypan blue exclusion assay; format: functional; settings: read-out: MEC
How it was run: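 T. vaginalis in log phase, grown in TYM with 10% FCS, vitamin mixture and penicillin/streptomycin at 37 °C. DMSO stocks ([…]) serially diluted in TYM down to 0.1 µg/mL; DMSO/TYM vehicle controls. 5 × 10^4 trophozoites added and incubated anaerobically at 37 °C. Viability checked by trypan blue from 3 to 48 h. MIC = lowest concentration killing all cells by 48 h. Three repeats.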

Staphylococcus aureus = experiment: Antibacterial activity against Staphylococcus aureus ATCC 25923 after 48 hrs by broth microdilution technique; format: functional; settings: ATCC 25923, 48 h; how it was run: as §1
Candida albicans [5] = experiment: Antifungal activity against Candida albicans clinical isolate after 48 hrs by broth microdilution technique; format: functional, organism-based; how it was run: as §2
[6] = test system: Trichophyton mentagrophytes; experiment: Antifungal activity against Trichophyton mentagrophytes after 48 hrs by broth microdilution technique; format: functional, organism-based; how it was run: as §2
Candida albicans [7] = experiment: Antifungal activity against Candida albicans MTCC 183 after 48 hrs by broth microdilution technique; format: functional, organism-based; settings: MTCC 183, 48 h; how it was run: as §2
Candida albicans [8] = experiment: Antifungal activity against Candida albicans ATCC 10231 after 48 hrs by broth microdilution technique; format: functional, organism-based; settings: ATCC 10231, 48 h; how it was run: as §2
Candida parapsilosis = experiment: Antifungal activity against Candida parapsilosis ATCC 22019 after 48 hrs by broth microdilution technique; format: functional, organism-based; settings: Lodderomyces parapsilosis, ATCC 22019, 48 h; how it was run: as §2
Sporothrix schenckii = experiment: Antifungal activity against Sporothrix schenckii after 48 hrs by broth microdilution technique; format: functional, organism-based; how it was run: as §2
Cryptococcus neoformans = experiment: Antifungal activity against Cryptococcus neoformans after 48 hrs by broth microdilution technique; format: functional, organism-based; how it was run: as §2

SMILES | Activity [1] [%] | MIC (Escherichia coli) [µg/mL] | IC50 (Candida albicans [2]) [µg/mL] | IC50 (Candida albicans [3]) [µg/mL] | Activity [4] [%] | IC50 (Aspergillus fumigatus) [µg/mL] | MIC (Pseudomonas aeruginosa) [µg/mL] | MIC (Klebsiella pneumoniae) [µg/mL] | minimal effective concentration (Trichomonas vaginalis) [µg/mL] | MIC (Staphylococcus aureus) [µg/mL] | IC50 (Candida albicans [5]) [µg/mL] | IC50 [6] [µg/mL] | IC50 (Candida albicans [7]) [µg/mL] | IC50 (Candida albicans [8]) [µg/mL] | IC50 (Candida parapsilosis) [µg/mL] | IC50 (Sporothrix schenckii) [µg/mL] | IC50 (Cryptococcus neoformans) [µg/mL]
CSC(=S)n1ccnc1 | 100 | ≥ 50 | > 50 | 5.75 (≈ 36.3 µM) | 0 | > 50 | ≥ 50 | ≥ 50 | > 200 | ≥ 50 | > 50 | > 50 | > 50 | > 50 | > 50 | > 50 | > 50
N#CCCCSC(=S)n1ccnc1 | 100 | ≥ 50 | 43.5 (≈ 206 µM) | > 50 | 92 | > 50 | ≥ 50 | ≥ 50 | > 200 | ≥ 50 | 10.8 (≈ 51 µM) | – | > 50 | > 50 | 5.27 (≈ 24.9 µM) | > 50 | > 50
C=CCSC(=S)n1ccnc1 | 100 | ≥ 50 | 3.94 (≈ 21.4 µM) | > 50 | 0 | > 50 | ≥ 50 | ≥ 50 | > 200 | ≥ 50 | 1.8 (≈ 9.77 µM) | 4.43 (≈ 24 µM) | 6.79 (≈ 36.8 µM) | 7.26 (≈ 39.4 µM) | 2.09 (≈ 11.3 µM) | 4.96 (≈ 26.9 µM) | 5.75 (≈ 31.2 µM)
CCCCCCCCSC(=S)n1ccnc1 | 100 | ≥ 50 | 31.4 (≈ 122 µM) | 5.72 (≈ 22.3 µM) | 80 | 6.21 (≈ 24.2 µM) | ≥ 50 | ≥ 50 | > 200 | ≥ 50 | 1.06 (≈ 4.13 µM) | 1.48 (≈ 5.77 µM) | 4.61 (≈ 18 µM) | 7.68 (≈ 29.9 µM) | > 50 | – | > 50
CCCCCCCCCCCCCCCCSC(=S)n1ccnc1 | 100 | ≥ 50 | > 50 | > 50 | 0 | > 50 | ≥ 50 | ≥ 50 | > 200 | ≥ 50 | > 50 | 18.4 (≈ 50 µM) | > 50 | > 50 | > 50 | > 50 | > 50
O=C1c2ccccc2C(=O)N1CCSC(=S)n1ccnc1 | 100 | ≥ 50 | 30.9 (≈ 97.5 µM) | 5.45 (≈ 17.2 µM) | 0 | > 50 | ≥ 50 | ≥ 50 | > 200 | ≥ 50 | 16 (≈ 50.5 µM) | 6.15 (≈ 19.4 µM) | 11.1 (≈ 34.9 µM) | 19.5 (≈ 61.5 µM) | > 50 | 4.17 (≈ 13.1 µM) | 28.6 (≈ 90.1 µM)
CSC(=S)n1ccnc1C | 100 | ≥ 50 | > 50 | 7.24 (≈ 42 µM) | 0 | > 50 | ≥ 50 | ≥ 50 | > 200 | ≥ 50 | 25.9 (≈ 151 µM) | 11.7 (≈ 67.8 µM) | 37.3 (≈ 216 µM) | 36.8 (≈ 214 µM) | > 50 | 4.41 (≈ 25.6 µM) | 9.1 (≈ 52.8 µM)
Cc1nccn1C(=S)SCCCC#N | 95 | ≥ 50 | 47.7 (≈ 212 µM) | 36 (≈ 160 µM) | 0 | > 50 | ≥ 50 | ≥ 50 | > 200 | ≥ 50 | > 50 | 24.9 (≈ 111 µM) | 41 (≈ 182 µM) | > 50 | > 50 | > 50 | > 50
N#CCCCSC(=S)n1cnc2ccccc21 | 100 | ≥ 50 | 3.86 (≈ 14.8 µM) | > 50 | 0 | > 50 | ≥ 50 | ≥ 50 | > 200 | ≥ 50 | > 50 | – | > 50 | > 50 | > 50 | – | > 50
C=CCSC(=S)n1cnc2ccccc21 | 100 | ≥ 50 | 39.3 (≈ 168 µM) | > 50 | 0 | > 50 | ≥ 50 | ≥ 50 | > 200 | ≥ 50 | > 50 | > 50 | 40.1 (≈ 171 µM) | > 50 | > 50 | – | > 50
Cn1nnc2ccccc21 | 0 | ≥ 50 | > 50 | > 50 | 0 | > 50 | ≥ 50 | ≥ 50 | > 200 | ≥ 50 | > 50 | > 50 | > 50 | > 50 | > 50 | 1.58 (≈ 11.9 µM) | > 50
OC(Cn1cncn1)(Cn1cncn1)c1ccc(F)cc1F [FLUCONAZOLE] | – | – | – | – | – | 0.38 (≈ 1.24 µM) | – | – | – | – | – | 0.06 (≈ 0.196 µM) | 0.21 (≈ 0.686 µM) | – | 0.46 (≈ 1.5 µM) | 0.08 (≈ 0.261 µM) | –
Cc1ncc([N+](=O)[O-])n1CCO [METRONIDAZOLE] | 0 | – | – | – | 0 | – | – | – | 2 | – | – | – | – | – | – | – | –
